{"source": "ChEMBL document CHEMBL1221324", "about": "“Synthesis and characterization of mitoQ and idebenone analogues as mediators of oxygen consumption in mitochondria” (2010)", "key": {"CCRF-CEM [1]": {"test_system": "CCRF-CEM", "assay": "Cytoprotective activity against diethyl maleate-induced cell death in human CEM cells assessed as cell viability at 0.1 uM treated 18 hrs before diethyl maleate challenge measured after 4 hrs by trypan blue assay", "format": "functional", "details": "read-out: Activity", "method_in_brief": "(§1)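 CEM leukemia cells grown in RPMI 1640 with 10% FBS and 1% penicillin-streptomycin; 5 × 10⁵ cells/well pretreated with compound for 18 h, then exposed to 5 mM diethyl maleate at 37 °C, 5% CO2 for 4 h. Viability by 0.4% trypan blue exclusion, as percent of control cells given neither DEM nor compound; mean ± SD, n=3.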"}, "CCRF-CEM [2]": {"test_system": "CCRF-CEM", "assay": "Cytoprotective activity against diethyl maleate-induced cell death in human CEM cells assessed as cell viability at 0.5 uM treated 18 hrs before diethyl maleate challenge measured after 4 hrs by trypan blue assay", "format": "functional", "details": "read-out: Activity", "method_in_brief": "as §1"}, "CCRF-CEM [3]": {"test_system": "CCRF-CEM", "assay": "Cytoprotective activity against diethyl maleate-induced cell death in human CEM cells assessed as cell viability at 2.5 uM treated 18 hrs before diethyl maleate challenge measured after 4 hrs by trypan blue assay", "format": "functional", "details": "read-out: Activity", "method_in_brief": "as §1"}, "C2C12": {"test_system": "C2C12", "assay": "Inhibition of rotenone-induced blockade of mitochondrial complex 1 in mouse C2C12 cells assessed as increase of oxygen consumption at 10 uM after 2 hrs by fluorescence assay in presence of FCCP", "format": "cell-based", "method_in_brief": "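C2C12 cells grown in DMEM with 10% FBS and 2 mM glutamine were trypsinized, resuspended in phenol red-free medium and pretreated with 25 nM rotenone. They were plated at 200,000 cells/well on an oxygen biosensor plate and given 10 μM compound with 5 μM FCCP. Fluorescence (ex 485/em 620 nm) was followed for 2 h. Rate is M/T, slope at 50% maximum over time to 50% maximum, in triplicate.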"}}, "note": "Calls of active or inactive are those of the source. The rule behind the calls is not given here.", "data": [{"smiles": "COC1=C(C)C(=O)C(CCCCCCCCCCO)=C(C)C1=O", "values": [{"measurement": "viability at 0.1 µM", "setting": "CCRF-CEM [1]", "value": 22.9, "unit": "%"}, {"measurement": "viability at 0.5 µM", "setting": "CCRF-CEM [2]", "value": 74.7, "unit": "%"}, {"measurement": "viability at 2.5 µM", "setting": "CCRF-CEM [3]", "value": 82.3, "unit": "%"}]}, {"smiles": "COC1=C(OC)C(=O)C(CCCCCCCCCCO)=C(C)C1=O", "note": "[IDEBENONE]", "values": [{"measurement": "viability at 0.1 µM", "setting": "CCRF-CEM [1]", "value": 24.6, "unit": "%"}, {"measurement": "viability at 0.5 µM", "setting": "CCRF-CEM [2]", "value": 35.8, "unit": "%"}, {"measurement": "viability at 2.5 µM", "setting": "CCRF-CEM [3]", "value": 86.2, "unit": "%"}]}, {"smiles": "CC1=C(C)C(=O)C(CCCCCCCCCCO)=C(C)C1=O", "values": [{"measurement": "viability at 0.1 µM", "setting": "CCRF-CEM [1]", "value": 34.8, "unit": "%"}, {"measurement": "viability at 0.5 µM", "setting": "CCRF-CEM [2]", "value": 77.3, "unit": "%"}, {"measurement": "viability at 2.5 µM", "setting": "CCRF-CEM [3]", "value": 96.3, "unit": "%"}]}, {"smiles": "COC1=C(OC)C(=O)C(CCCCC[P+](c2ccccc2)(c2ccccc2)c2ccccc2)=C(C)C1=O", "values": [{"measurement": "Rescue of oxygen consumption (active/not active)", "setting": "C2C12", "value": "inactive"}]}, {"smiles": "COC1=C(OC)C(=O)C(CCC[P+](c2ccccc2)(c2ccccc2)c2ccccc2)=C(C)C1=O", "values": [{"measurement": "Rescue of oxygen consumption (active/not active)", "setting": "C2C12", "value": "Active"}]}, {"smiles": "COC1=C(OC)C(=O)C(CCCCCCCCCC[P+](c2ccccc2)(c2ccccc2)c2ccccc2)=C(C)C1=O", "values": [{"measurement": "Rescue of oxygen consumption (active/not active)", "setting": "C2C12", "value": "inactive"}]}, {"smiles": "COC1=C(C)C(=O)C(C)=C(CCCCCCCCCCO)C1=O", "values": [{"measurement": "viability at 0.1 µM", "setting": "CCRF-CEM [1]", "value": 8.27, "unit": "%"}, {"measurement": "viability at 0.5 µM", "setting": "CCRF-CEM [2]", "value": 21.2, "unit": "%"}, {"measurement": "viability at 2.5 µM", "setting": "CCRF-CEM [3]", "value": 77.1, "unit": "%"}]}, {"smiles": "COC1=C(OC)C(=O)C(CCCCCCCCCCCCCCC[P+](c2ccccc2)(c2ccccc2)c2ccccc2)=C(C)C1=O", "values": [{"measurement": "Rescue of oxygen consumption (active/not active)", "setting": "C2C12", "value": "inactive"}]}]}
